Sampled rows, rich in hits. Any-hit rate of the full collection: about 2.1%.
FN deposit inh = inhibitors of fibronectin matrix deposition, primary screen, AH1F cells, Alexa488-fibronectin fluorescence, plate reader; inhibition, % at 12.6 µM; hit rate 0.086% among 350,000; AH1F fibroblasts, overnight; AID 743247, 2014;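 active = mean inhibition across replicates of 30% or more, regardless of how many single replicates reach that level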;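 note: positive control wells lacked labelled fibronectin entirely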
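Schedule: 1 h cell adhesion before compound, then overnight fibronectin incubation; test system: AH1F fibroblast monolayer depositing Alexa488-labelled fibronectin into matrix; quantity: 10000 AH1F cells per well; probe or stimulus: fluorescent fibronectin at 24 nM final; signal: fluorescence, ex 485 nm, em 525 nm; evaluation: percent inhibition as loss of matrix-bound fibronectin fluorescence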
EBV LMP1 NFkB = EBV LMP1-driven NF-kappaB luciferase reporter inhibitors, primary screen, cell-based, luminescence, single point. LMP1-induced NF-kappaB luciferase reporter cells. inhibition, % at 12.5 µM. hit rate 0.69% among 350,000. AID 504558, 2011; in the data active = inhibition above about 41%;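 note: 0% = neutral control wells and 100% = reference inhibitor control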
aSyn 5UTR inh = MLPCN primary screen, SNCA 5' untranslated region; alpha-synuclein 5'UTR reporter, inhibitor activity; inhibition, % (tested at 7.5 µM); hit rate 0.82% among 300,000; AID 1813, 2009; in the data active = inhibition above about 60%;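 note: H4 neuroglioblastoma cells stably carrying SNCA 5'UTR luciferase fusion; 0% = DMSO wells and 100% = positive control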
EWS-Fli block = EWS/Fli-driven NR0B1 reporter inhibitors, primary screen, A673 cells, NR0B1 luciferase, luminescence, MLPCN library; AID 651661, 2012; hit rate 0.67% among 350,000; viability-normalised; inhibition, % at 12.6 µM;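 active = mean inhibition of at least 50% after viability correction, with every replicate also passing that limit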;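 note: firefly luciferase signal divided by Alamar Blue viability fluorescence both relative to DMSO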
Shn3 inh set2 = reduction of Shn3 3'UTR firefly luciferase signal, primary screen, Schnurri-3 inhibitor project, cell-based, Clone20 osteoblasts, set 2. Clone20 osteoblast Shn3 3'UTR firefly luciferase, 24 h. inhibition, % at 12.5 µM. hit rate 0.52% among 360,000;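 active = mean inhibition of at least 75% with every replicate also reaching 75%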;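 note: 0% = median of neutral control wells and 100% = pilot-screen positive control compound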
PAX8 inh HTS = inhibitors of PAX8-driven TPO luciferase reporter, primary screen, RMG-I cells, single concentration; inhibition, % at 12.6 µM; hit rate 1.2% among 360,000; SteadyGlo, 24 h;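 active = mean replicate inhibition at least 60% with every replicate also reaching 60%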;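 note: luciferase light reporting Pax8 driven TPO promoter activity; plate controls were median of neutral control wells for no effect and mitoxantrone controls for full effect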
DNA binder FP = DNA binders by acridine orange displacement, dose response, counter-screen for EWS/Fli inhibitor project, biochemical, fluorescence polarization, cherry-pick; AID 720586, 2013; AC35, µM (series often up to 68 µM), for inactives: top-dose activity change, negative = DNA binding; hit rate 2% among 640; shares compounds with EWS-Fli block; salmon sperm DNA acridine orange fluorescence polarization;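 active = fitted curve reaches a 35% signal fall AC35 below twice the sample's top valid tested dose, actives reach about 48 µM in these data; inactive = the rest, including activity in the rising direction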;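 note: lower polarization ratio signals compound binding to DNA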
Starred values were filed as active, the others as inactive; nt = no result given; ! = not active in a repeat; [ ] = another dose, or the depositor's remark.

SMILES	FN deposit inh	EBV LMP1 NFkB	aSyn 5UTR inh	EWS-Fli block	Shn3 inh set2	PAX8 inh HTS	DNA binder FP
C/C(CC(=O)NCc1ccco1)=N\NC(=O)COc1ccc(Cl)cc1Cl	5.6	7.8	10.2	2.4	-15.0	12.3	nt
COc1ccc(N=C2C(=O)Nc3ccc(C)c(Br)c32)cc1	4.1	-7.0	-8.5	70.1*	6.7	0.2	-8.1%
CC(CN1CCN(CC(C)C(=O)c2ccccc2)CC1)C(=O)c1ccccc1 (stereo unspecified)	nt	4.6	nt	5.3	-14.0	16.4	nt
CCCCN=C(NNc1ccc(Br)cc1)C(=O)OCC	nt	-6.1	-3.1	78.8*	-2.0	-1.5	-8.7%
CC(C)NC(=O)Nc1cccc2c1O[C@H](CN(C)C(=O)Nc1ccc3c(c1)OCO3)[C@@H](C)CN([C@H](C)CO)C2=O	nt	nt	nt	-2.9	nt	nt	nt
CC(C)(C)c1cc(CCC(=O)NCCc2ccccn2)cc(C(C)(C)C)c1O	3.3	-11.3	-6.7	4.2	10.6	3.2	nt
C[C@H]1CN([C@@H](C)CO)C(=O)c2cc(N(C)C)ccc2O[C@@H]1CN(C)Cc1ccc(C(=O)Nc2ccccc2N)cc1	nt	nt	nt	65.0*	nt	59.4	-3.5%
O=c1c2ccccc2oc2ccc(C#CC3(O)CCCCC3)cc12	-7.1	-11.9	38.3	60.7*	1.7	-16.6	-9.4%
C[C@H]1CN([C@@H](C)CO)C(=O)Cc2cc(NC(=O)Cc3ccccc3)ccc2O[C@@H]1CN(C)CC1CC1	nt	nt	nt	-1.1	nt	-16.3	nt
CO[C@H]1CN(C)C(=O)c2cc(C#N)ccc2OC[C@@H]2O[C@H](CC[C@H]2OC)CCN(C)C(=O)[C@@H]1C	-2.7	nt	nt	-7.5	nt	10.0	nt
COc1ccccc1CNC(=O)C[C@H]1CC[C@H]2[C@@H](COc3ccc(NC(=O)c4ccno4)cc3C(=O)N2C)O1	1.3	nt	nt	0.7	nt	3.0	nt
N/C(=C\C(=O)c1cc(Cl)ccc1O)C(Cl)(Cl)Cl	3.4	-5.9	-80.1	62.0*	40.3	43.3	-4.5%
COC(=O)C1=CN(c2ccc(OC)cc2)C(N)=C(C#N)C1c1ccc(OC)cc1 (stereo unspecified)	nt	nt	nt	-1.1	nt	6.4	nt
CCc1ccc(N2C=C(C(=O)OC)C(c3ccc(OC)cc3)C(C#N)=C2N)cc1 (stereo unspecified)	-2.5	nt	nt	54.4*	nt	3.3	-8.1%
O=C(CCC(=O)c1cccs1)NCc1ccncc1	4.2	1.5	-16.5	0.7	-12.1	3.3	nt
COc1ccc(S(=O)(=O)N2CC[C@@H]3[C@@H](CO)Nc4ccc(-c5ccc(C#N)cc5)cc4[C@@H]32)cc1	8.7	nt	nt	60.3*	nt	62.7*	-9.5%
C(=N\Nc1nc2ccccc2[nH]1)/c1ccc2c(c1)OCCO2	0.5	-1.4	2.5	12.7	-25.9	-30.0	nt
CCn1c2ccccc2c2cc(/C=N/O)ccc21	0.9	21.1	2.0	-5.2	13.9	-1.1	nt
Nc1nc(N)c2cc(Sc3ccc4ccccc4c3)ccc2n1	29.8	nt	96.1*	68.9*	84.6	68.5*	-4.4%
Cc1ccc(-c2ccc([C@H]3[C@@H](CO)N4CCCCN(C(=O)Nc5cccc(F)c5)C[C@@H]34)cc2)cc1	nt	nt	nt	19.8	nt	11.3	nt
C[C@@H]1CN([C@H](C)CO)C(=O)CCCn2nncc2CO[C@H]1CN(C)Cc1ccc(Oc2ccccc2)cc1	21.5	7.7	nt	70.1*!	6.9	115.7*!	-12.4%
COC(=O)C[C@@H]1CC[C@@H]2[C@@H](COc3ccc(NC(=O)Cc4cccs4)cc3C(=O)N2C)O1	-4.7	nt	nt	65.0*	nt	6.2	-19.9%
